{
  "source": "ChEMBL document CHEMBL1142437",
  "about": "“Constrained analogues of procaine as novel small molecule inhibitors of DNA methyltransferase-1” (J Med Chem, 2008)",
  "note": "Activity calls are given as the source filed them. No cut-off for these calls is given here.",
  "data": [
    {"molecular_target": "DNA (cytosine-5)-methyltransferase 1 (Homo sapiens) (UniProt P26358)", "sequence (P26358 whole entry)": "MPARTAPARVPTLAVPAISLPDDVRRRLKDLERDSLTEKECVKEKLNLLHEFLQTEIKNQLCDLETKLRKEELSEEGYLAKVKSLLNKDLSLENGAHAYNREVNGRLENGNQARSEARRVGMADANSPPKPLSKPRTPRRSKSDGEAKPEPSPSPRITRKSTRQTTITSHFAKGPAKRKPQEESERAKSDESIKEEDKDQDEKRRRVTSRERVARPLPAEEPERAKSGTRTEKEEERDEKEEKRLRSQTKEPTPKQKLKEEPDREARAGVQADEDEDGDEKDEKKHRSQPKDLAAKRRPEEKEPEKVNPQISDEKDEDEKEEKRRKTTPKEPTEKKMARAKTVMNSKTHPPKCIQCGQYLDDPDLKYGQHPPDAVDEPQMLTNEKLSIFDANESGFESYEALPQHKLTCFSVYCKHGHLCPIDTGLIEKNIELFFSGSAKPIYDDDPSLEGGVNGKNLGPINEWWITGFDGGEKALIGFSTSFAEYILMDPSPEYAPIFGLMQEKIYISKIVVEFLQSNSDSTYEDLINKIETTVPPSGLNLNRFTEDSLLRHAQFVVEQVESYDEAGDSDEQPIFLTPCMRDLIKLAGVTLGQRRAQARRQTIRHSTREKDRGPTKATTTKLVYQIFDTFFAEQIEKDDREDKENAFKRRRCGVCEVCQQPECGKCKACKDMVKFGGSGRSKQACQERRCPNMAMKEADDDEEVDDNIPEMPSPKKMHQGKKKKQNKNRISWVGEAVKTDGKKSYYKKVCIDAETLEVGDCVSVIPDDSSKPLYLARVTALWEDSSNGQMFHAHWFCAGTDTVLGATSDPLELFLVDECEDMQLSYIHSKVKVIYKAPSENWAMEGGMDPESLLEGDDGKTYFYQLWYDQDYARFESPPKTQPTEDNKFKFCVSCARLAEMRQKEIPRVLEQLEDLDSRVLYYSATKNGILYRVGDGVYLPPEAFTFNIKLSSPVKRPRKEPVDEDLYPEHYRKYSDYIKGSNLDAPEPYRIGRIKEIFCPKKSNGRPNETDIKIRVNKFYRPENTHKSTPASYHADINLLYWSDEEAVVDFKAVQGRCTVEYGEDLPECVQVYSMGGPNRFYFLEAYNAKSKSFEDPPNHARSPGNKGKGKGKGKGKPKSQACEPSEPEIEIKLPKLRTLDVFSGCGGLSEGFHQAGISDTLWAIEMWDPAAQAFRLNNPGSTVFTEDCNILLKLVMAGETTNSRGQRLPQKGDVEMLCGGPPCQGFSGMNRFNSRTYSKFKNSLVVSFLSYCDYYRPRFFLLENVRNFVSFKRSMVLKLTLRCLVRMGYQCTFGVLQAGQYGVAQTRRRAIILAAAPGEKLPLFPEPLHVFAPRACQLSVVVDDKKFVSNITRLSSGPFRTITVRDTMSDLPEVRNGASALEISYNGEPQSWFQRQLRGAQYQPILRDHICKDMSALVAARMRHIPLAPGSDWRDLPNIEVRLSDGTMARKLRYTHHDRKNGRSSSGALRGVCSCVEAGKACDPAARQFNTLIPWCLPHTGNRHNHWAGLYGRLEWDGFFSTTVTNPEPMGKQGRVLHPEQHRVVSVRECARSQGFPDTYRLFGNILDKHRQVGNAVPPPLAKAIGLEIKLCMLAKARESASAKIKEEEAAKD", "assay": "Inhibition of human recombinant DNMT1 expressed in Sf9 cells", "values": [
      {"smiles": "O=[N+]([O-])c1ccc(C2=NC[C@H](CN3CCCC3)O2)cc1", "Activity": "Active"},
      {"smiles": "CCN(CC)C[C@H]1COC(c2ccc([N+](=O)[O-])cc2)=N1", "Activity": "Active"},
      {"smiles": "O=[N+]([O-])c1ccc(C2=N[C@@H](CN3CCCC3)CO2)cc1", "Activity": "Active"},
      {"smiles": "CCN(CC)C[C@H]1CN=C(c2ccc([N+](=O)[O-])cc2)O1", "Activity": "Active"},
      {"smiles": "CCN(CC)C[C@@H]1COC(c2ccc([N+](=O)[O-])cc2)=N1", "Activity": "Active"},
      {"smiles": "CCN(CC)C[C@@H]1CN=C(c2ccc([N+](=O)[O-])cc2)O1", "Activity": "Active"},
      {"smiles": "O=[N+]([O-])c1ccc(C2=N[C@H](CN3CCCC3)CO2)cc1", "Activity": "Active"}
    ]},
    {"test_system": "HL-60", "assay": "Induction of chromosomal satellite repeats demethylation in human HL60 cells at 0.5 mM after 72 hrs", "type": "functional, cell-based", "how_it_was_run": "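HL60 human myeloid leukemia cells exposed 72 h to 0.5 mM drug in DMSO, DMSO (1%) as control. Methylation of chromosomal satellite repeats (C1S2) assessed by COBRA assay on genomic DNA.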", "values": [
      {"smiles": "O=[N+]([O-])c1ccc(C2=NC[C@H](CN3CCCC3)O2)cc1", "Activity": "Active"},
      {"smiles": "CCN(CC)CCOC(=O)c1ccc(N)cc1", "Activity": "Active"}
    ]}
  ]
}
